Test results: publication PMC9066373 (Journal for Immunotherapy of Cancer, 2022)

System: HHD-DR1 mice
Experiment: Immunization of HHD-DR1 mice, IFN-γ ELISPOT of splenocytes
Format: in vivo
Details: HHD-DR1 mice n=4, poly(I:C), in words
Summary of the method: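 HHD-DR1 transgenic mice (human HLA-A*02.01 and HLA-DRB1*01; n=4/group) received a CD8 neoantigen peptide with poly(I:C), combined with a CD4 neoantigen peptide, anti-CD40 or both. Adjuvants were given at 50 µg/mouse. Class I peptide was injected s.c.; class II peptide i.v., boosted 1 week later. Spleens were taken 7 days after the last dose. Splenocytes (8×10⁵/well) were peptide-stimulated (10–0.01 µM) for 24 h and read by IFN-γ ELISPOT, no-peptide background subtracted.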

Sequence: KYVYDFGVSV
- Response against KYV when antiCD40 is added to KYV plus EVT: antiCD40 did not improve responses
